Test results from ChEMBL document CHEMBL1287801, “Discovery of NBI-77860/GSK561679, a potent corticotropin-releasing factor (CRF1) receptor antagonist with improved pharmacokinetic properties” (Bioorg Med Chem Lett, 2010).

Legend:
Rattus norvegicus = assay: AUC (0 to 24 hrs) in rat at 10 mg/kg, po; assay type: ADME, organism-based, Plasma; parameters: time < 24 hr, dose 10 mg/kg, route oral; details: in vivo
Method in brief: (§1)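 Rats were given a single oral dose of 10 mg/kg and followed for 24 h. Plasma exposure was expressed as AUC0–24 and oral bioavailability was determined. Brain and plasma levels were measured 1 h post-dose to give the brain/plasma ratio.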

[1] = Ratio of drug uptake in brain to plasma in rat at 10 mg/kg, po; assay type: ADME, organism-based; parameters: dose 10 mg/kg, route oral; details: brain and plasma, read-out: BPR; method in brief: as §1
[2] = Volume of distribution in rat at 5 mg/kg, iv after 72 hrs; assay type: ADME, organism-based; parameters: dose 5 mg/kg, route intravenous; details: in vivo
Method in brief: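 Rats received a single intravenous dose of 5 mg/kg in a 72 h pharmacokinetic study. Clearance and volume of distribution at steady state (Vdss) were derived.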

[3] = Metabolic stability in human liver microsome assessed as maximum bioavailability; assay type: ADME; details: liver microsomes, read-out: Max Achievable Bioavailability
[4] = target: T1, Corticotropin-releasing factor receptor 1 (Homo sapiens, UniProt P34998); assay: Antagonist activity at human recombinant CRF1 receptor; assay type: functional
T1 sequence (P34998 whole entry): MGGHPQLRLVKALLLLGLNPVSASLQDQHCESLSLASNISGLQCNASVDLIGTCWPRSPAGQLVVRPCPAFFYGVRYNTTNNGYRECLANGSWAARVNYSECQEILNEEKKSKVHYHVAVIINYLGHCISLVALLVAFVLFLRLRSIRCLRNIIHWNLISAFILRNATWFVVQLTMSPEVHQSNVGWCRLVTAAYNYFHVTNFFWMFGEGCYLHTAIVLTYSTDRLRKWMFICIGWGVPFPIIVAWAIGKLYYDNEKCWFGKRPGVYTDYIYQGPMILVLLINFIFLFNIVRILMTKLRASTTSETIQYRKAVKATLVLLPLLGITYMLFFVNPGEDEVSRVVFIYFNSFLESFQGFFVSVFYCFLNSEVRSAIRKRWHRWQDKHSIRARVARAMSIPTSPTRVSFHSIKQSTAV

| Fh [3] [%] | Ki [4] [nM] | SMILES | also measured |
| --- | --- | --- | --- |
|  |  | CC[C@H](Nc1cc(C)nc2c(-c3ccc(OC)cc3C)c(C)nn12)c1nc(C)no1 [VERUCERFONT] | AUC (Rattus norvegicus): 3130 ng·h/mL; Kp [1]: 1.6; Vd [2]: 7.5 L/kg |
| 17 |  | CCCN(CCC)c1cc(C)nc2c(-c3cnc(N(C)C)cc3C)c(C)nn12 |  |
| 26 | 79.4 | COc1ccc(-c2c(C)nn3c(NC(C)Cc4noc(C)n4)cc(C)nc23)c(C)c1 (stereo not given) |  |
| 64 | 100 | CCC(Nc1cc(C)nc2c(-c3ccc(OC)cc3C)c(C)nn12)c1nnc(C)o1 (stereo not given) |  |
|  | 63.1 | COc1ccc(-c2c(C)nn3c(NCc4nc(C)no4)cc(C)nc23)c(C)c1 |  |
|  | 251 | COc1ccc(-c2c(C)nn3c(NC(C)Cc4nnc(C)o4)cc(C)nc23)c(C)c1 (stereo not given) |  |
| 17 | 5.01 | CCN(Cc1nc(C)no1)c1cc(C)nc2c(-c3ccc(OC)cc3C)c(C)nn12 |  |
|  | 50.1 | CCC(Nc1cc(C)nc2c(-c3ccc(OC)cc3OC)c(C)nn12)c1nc(C)no1 (stereo not given) |  |
| 32 | 31.6 | COc1ccc(-c2c(C)nn3c(NC(C)Cc4nc(C)no4)cc(C)nc23)c(C)c1 (stereo not given) |  |
